In one test the test system is Mus musculus. Nature of the test: Antiinflammatory activity in mouse assessed as inhibition of acetic acid-induced vascular permeability by measuring Evan's blue dye leakage at 100 mg/kg, po administered 1 hr before acetic acid challenge measured after 30 mins. In kind it is functional. The procedure, abridged: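 Mice, n=6 per group, were dosed orally at 100 mg/kg; the vehicle was 2% gum acacia at 10 mL/kg. After 1 h they received 0.25 mL of 0.6% v/v acetic acid i.p., then immediately 10% w/v Evans blue at 10 mL/kg i.v. by tail vein. After 30 min they were killed with ether. The viscera were irrigated with 5 mL saline; the perfusate was filtered, made up to 10 mL, and dye read at 620 nm.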

The test system of test [1] is Rattus norvegicus. The test is described as follows: Antiinflammatory activity in Wistar rat assessed as inhibition of carrageenan-induced paw volume at 100 mg/kg, po measured after 6 hrs of carrageenan challenge (reference value: 1.69 +/- 0.08 ml). In kind it is functional. A general note: Carrageenan injected into the paw causes an acute inflammation.
For test [2], the system named is Rattus norvegicus. Nature of the test: Antiinflammatory activity in Wistar rat assessed as inhibition of carrageenan-induced paw volume at 100 mg/kg, po measured after 1 hr of carrageenan challenge (reference value: 0.94 +/- 0.05 ml). In kind it is functional.
In test [3] the target is T1, Prostaglandin G/H synthase 1 (Ovis aries) (UniProt P05979).
T1 sequence (whole entry): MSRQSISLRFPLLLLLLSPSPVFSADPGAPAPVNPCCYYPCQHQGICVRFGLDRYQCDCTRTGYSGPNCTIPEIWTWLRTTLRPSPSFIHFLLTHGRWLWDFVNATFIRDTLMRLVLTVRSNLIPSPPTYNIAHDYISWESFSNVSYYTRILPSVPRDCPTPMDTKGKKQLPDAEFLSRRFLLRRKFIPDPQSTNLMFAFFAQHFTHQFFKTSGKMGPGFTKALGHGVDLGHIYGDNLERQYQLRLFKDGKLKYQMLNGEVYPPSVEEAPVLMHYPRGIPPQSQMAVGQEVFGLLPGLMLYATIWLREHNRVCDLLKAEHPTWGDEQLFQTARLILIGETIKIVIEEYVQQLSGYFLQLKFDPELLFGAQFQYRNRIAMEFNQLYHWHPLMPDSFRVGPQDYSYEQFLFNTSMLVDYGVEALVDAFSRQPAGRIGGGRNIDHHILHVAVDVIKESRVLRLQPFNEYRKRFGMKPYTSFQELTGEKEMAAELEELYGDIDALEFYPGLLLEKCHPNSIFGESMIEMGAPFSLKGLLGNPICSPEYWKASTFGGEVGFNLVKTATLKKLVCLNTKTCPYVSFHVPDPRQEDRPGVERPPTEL
Nature of the test: Inhibition of ovine COX1 assessed as appearance of oxidized N,N,N,N'- tetramethyl-p-phenylenediamine at 100 uM. The procedure, abridged: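 Colorimetric ovine COX screening kit. The reaction held assay buffer, heme, COX-1 enzyme and test sample at 100 µM. The COX peroxidase activity was followed by the appearance of oxidized TMPD at 590 nm. Inhibition was calculated as (1 − T/C)×100, where C is the absorbance of the uninhibited well.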

Test [4] deals with Rattus norvegicus. The test is described as follows: Antiinflammatory activity in Wistar rat assessed as inhibition of carrageenan-induced paw volume at 100 mg/kg, po measured after 3 hrs of carrageenan challenge (reference value: 1.17 +/- 0.1 ml). In kind it is functional.

Each structure is given as a SMILES string.

The inhibition in vivo is how much of the control response was suppressed. Usually inhibition stands for the relative decrease from the control value, in per cent. With `COc1cc(OC)c2c(=O)cc(-c3ccc4c(c3)OCO4)oc2c1-c1ccnn1C`, the inhibition in vivo at 100 mg/kg in the test with Mus musculus was determined as 25.3%. The Activity amounted to 1.07 mL with Rattus norvegicus [1], 0.86 mL with Rattus norvegicus [2] and 0.92 mL with Rattus norvegicus [4]. Moreover, the inhibition in test [3] is 51.6%.
The matching figures for `COc1ccc(-c2cc(=O)c3c(OC)cc(OC)c(-c4ccnn4C)c3o2)cc1OC`: 68.2%, 0.99 mL, 0.79 mL, 0.96 mL and 48.4%.
Take `COc1ccc2c(c1)c(CC(=O)O)c(C)n2C(=O)c1ccc(Cl)cc1` [INDOMETHACIN]: the inhibition in vivo at 100 mg/kg with Mus musculus is 70.4%. In addition, the Activity was determined as 0.78 mL in the test on Rattus norvegicus [1], 0.86 mL in the test with Rattus norvegicus [2] and 0.95 mL in the test with Rattus norvegicus [4].
Turning to `COc1cc(OC)c2c(=O)cc(-c3ccc(F)cc3F)oc2c1-c1ccnn1C`, the Activity in the test with Rattus norvegicus [1] worked out at 1.44 mL; with Rattus norvegicus [2], 0.78 mL; in the test with Rattus norvegicus [4], 1.01 mL. In addition, the inhibition in test [3] worked out at 51.6%.
On the same counts, the results for `COc1cc(OC)c2c(=O)cc(-c3ccccc3)oc2c1-c1ccnn1C` are 1.22 mL, 0.77 mL, 0.91 mL and 54.1%.
Consider `COc1cc(OC)c2c(=O)cc(-c3ccc(Br)cc3)oc2c1-c1ccnn1C`, for which the inhibition in vivo at 100 mg/kg with Mus musculus amounted to 35.1%. Moreover, the Activity in the test with Rattus norvegicus [1] was found to be 1.11 mL; with Rattus norvegicus [2], 0.81 mL; in the test with Rattus norvegicus [4], 0.99 mL. Further, in test [3], the inhibition is 54.1%.
On the same counts, the results for `COc1cc(OC)c2c(=O)cc(-c3ccc(F)cc3)oc2c1-c1ccnn1C` are 51.9%, 1.17 mL, 0.76 mL, 1.05 mL and 54.1%.
In the case of `COc1cc(OC)c2c(=O)cc(-c3ccc(F)c(F)c3)oc2c1-c1ccnn1C`, the Activity is 1.2 mL in the test on Rattus norvegicus [1], 0.79 mL with Rattus norvegicus [2] and 0.99 mL in the test with Rattus norvegicus [4]. In test [3], the inhibition is 52.8%.
Consider `COc1cc(OC)c(-c2cc(=O)c3c(OC)cc(OC)c(-c4ccnn4C)c3o2)c(OC)c1`, for which, in the test with Mus musculus, the inhibition in vivo at 100 mg/kg stood at 72.3%. The results for the Activity in the test on Rattus norvegicus [1], in the test on Rattus norvegicus [2] and in the test on Rattus norvegicus [4] were 0.97 mL, 0.83 mL and 0.95 mL, respectively. The inhibition in test [3] is 45.7%.
Regarding `COc1cc(OC)c2c(=O)cc(-c3c(F)cccc3F)oc2c1-c1ccnn1C`, the Activity was determined as 1.44 mL in the test with Rattus norvegicus [1], 0.88 mL in the test with Rattus norvegicus [2] and 1.24 mL in the test on Rattus norvegicus [4]. The inhibition in test [3] worked out at 52.2%.
As to `COc1cc(OC)c2c(=O)cc(-c3ccc(Cl)cc3Cl)oc2c1-c1ccnn1C`, the Activity turned out to be 1.32 mL in the test on Rattus norvegicus [1], 0.89 mL with Rattus norvegicus [2] and 1.11 mL with Rattus norvegicus [4]. Further, the inhibition in test [3] came to 46.1%.
For the compound `COc1cc(OC)c2c(=O)cc(-c3c(Cl)cccc3Cl)oc2c1-c1ccnn1C`, the inhibition in vivo at 100 mg/kg with Mus musculus turned out to be 57.8%. The Activity came out at 1.01 mL in the test with Rattus norvegicus [1], 0.79 mL with Rattus norvegicus [2] and 1.46 mL in the test on Rattus norvegicus [4]. In addition, in test [3], the inhibition amounted to 48.9%.
Consider `COc1cc(OC)c2c(=O)cc(-c3ccco3)oc2c1-c1ccnn1C`, for which the inhibition in vivo at 100 mg/kg in the test on Mus musculus turned out to be 60.5%. The Activity with Rattus norvegicus [1] is 0.88 mL; with Rattus norvegicus [2], 0.87 mL; in the test on Rattus norvegicus [4] it was 0.94 mL. The inhibition in test [3] is 20.4%.
With `COc1cc(OC)c2c(=O)cc(-c3cccc([N+](=O)[O-])c3)oc2c1-c1ccnn1C`, the inhibition in vivo at 100 mg/kg in the test with Mus musculus came out at 33.3%. The Activity in the test with Rattus norvegicus [1] turned out to be 1.02 mL; with Rattus norvegicus [2], 1.04 mL; in the test on Rattus norvegicus [4] it was 1 mL. Besides, the inhibition in test [3] was found to be 47.4%.
As to `COc1cc(OC)c2c(=O)cc(-c3cccs3)oc2c1-c1ccnn1C`, the Activity turned out to be 1.55 mL with Rattus norvegicus [1], 0.91 mL in the test on Rattus norvegicus [2] and 1.18 mL in the test with Rattus norvegicus [4]. Also, the inhibition in test [3] turned out to be 60%.

These data come from ChEMBL document CHEMBL2331509, “Design, synthesis, characterization and anti-inflammatory evaluation of novel pyrazole amalgamated flavones” (2013).
